{"source": "ChEMBL document CHEMBL1140079", "about": "“Discovery of orally bioavailable cathepsin S inhibitors for the reversal of neuropathic pain” (J Med Chem, 2008)", "key": {"[1]": {"experiment": "Inhibition of rat cathepsin S cysteine 137 mutant by fluorescence assay", "outline": "(§1)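 Recombinant rat cathepsins K, L, S (137Gly and 137Cys forms) and mouse cathepsin S in a fluorescence assay. Substrates: Z-Phe-Arg-MCA for K and L, Z-Leu-Leu-Arg-MCA for S. IC50 reported as means ± SD of three experiments.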"}, "Rattus norvegicus [2]": {"species": "Rattus norvegicus", "experiment": "Selectivity for rat cathepsin S glycine 137 mutant over rat cathepsin K", "outline": "(§2)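 Recombinant rat cathepsins in a fluorescence assay with MCA substrates: Z-Leu-Leu-Arg-MCA for cathepsin S (137Gly form), Z-Phe-Arg-MCA for K and L, and Z-Arg-Arg-MCA for B. IC50 values were taken as means ± SD of three experiments, and selectivity was compared from the IC50 values against the S enzyme and each other cathepsin.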"}, "[3]": {"experiment": "Plasma clearance in Sprague-Dawley rat at 1 mg/kg, iv and 3 mg/kg, po by LC/MS analysis", "assay_type": "ADME, organism-based", "outline": "(§3)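 Male Sprague-Dawley rats dosed orally at 3 mg/kg as a suspension and intravenously at 1 mg/kg as a bolus. Plasma levels quantified by LC/MS. Oral AUC and Cmax dose-normalized to 1 mg/kg. Means ± SD of three individual experiments.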"}, "Homo sapiens [4]": {"species": "Homo sapiens", "experiment": "Selectivity for human recombinant cathepsin S over human cathepsin X"}, "Cathepsin K [5]": {"molecular_target": "T1, Cathepsin K (Rattus norvegicus, UniProt O35186)", "T1 sequence (O35186 whole entry)": "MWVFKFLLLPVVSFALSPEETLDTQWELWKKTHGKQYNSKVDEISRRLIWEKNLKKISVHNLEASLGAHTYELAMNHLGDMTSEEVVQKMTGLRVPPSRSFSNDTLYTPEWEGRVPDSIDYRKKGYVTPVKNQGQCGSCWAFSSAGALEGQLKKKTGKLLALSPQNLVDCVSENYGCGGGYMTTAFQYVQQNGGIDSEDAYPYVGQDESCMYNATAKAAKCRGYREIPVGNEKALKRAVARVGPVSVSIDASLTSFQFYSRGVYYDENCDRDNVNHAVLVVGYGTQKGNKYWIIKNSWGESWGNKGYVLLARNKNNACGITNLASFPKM", "experiment": "Inhibition of rat cathepsin K by fluorescence assay", "outline": "as §1"}, "Rattus norvegicus [6]": {"species": "Rattus norvegicus", "experiment": "Reversal of neuropathic mechanical hyperalgesia in Wistar rat sciatic nerve ligation model with cathepsin S glycine 137 mutation", "assay_type": "functional, organism-based", "outline": "(§4)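 Partial sciatic nerve ligation in Wistar rats genotyped as 137Gly cathepsin S, with established mechanical hyperalgesia. Oral dosing in 0.5% methylcellulose/water; repeat regimen twice daily for 5 days, paw withdrawal thresholds 3 h post-dose. 6 animals/group; % reversal of hyperalgesia, mean ± SEM; ANOVA with Tukey's HSD versus vehicle.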"}, "[7]": {"molecular_target": "Cathepsin S (Mus musculus) (UniProt O70370)", "experiment": "Inhibition of cathepsin S-mediated proteolytic cleavage of MHC2 associated invariant chain in mouse splenocytes assessed as induction of accumulation of lip10", "assay_type": "cell-based"}, "Dipeptidyl peptidase 1": {"molecular_target": "Dipeptidyl peptidase 1 (Homo sapiens, UniProt P53634)", "sequence (P53634 25-134 limits assumed)": "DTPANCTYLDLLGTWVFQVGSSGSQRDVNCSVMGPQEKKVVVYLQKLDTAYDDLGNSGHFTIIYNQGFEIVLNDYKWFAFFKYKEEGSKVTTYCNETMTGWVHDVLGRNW", "sequence (P53634 231-394 limits assumed)": "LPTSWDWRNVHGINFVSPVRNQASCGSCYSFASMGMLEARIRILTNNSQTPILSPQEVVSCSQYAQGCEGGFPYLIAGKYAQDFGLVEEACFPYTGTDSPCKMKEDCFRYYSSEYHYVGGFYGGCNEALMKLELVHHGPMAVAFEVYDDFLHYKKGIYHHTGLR", "sequence (P53634 395-463 limits assumed)": "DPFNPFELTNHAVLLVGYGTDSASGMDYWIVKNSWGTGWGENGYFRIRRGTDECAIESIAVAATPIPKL", "experiment": "Inhibition of human cathepsin C"}, "Rattus norvegicus [8]": {"species": "Rattus norvegicus", "experiment": "Selectivity for rat cathepsin S glycine 137 mutant over rat cathepsin L", "outline": "as §2"}, "Homo sapiens [9]": {"species": "Homo sapiens", "experiment": "Selectivity for human recombinant cathepsin S over human cathepsin B"}, "Pro-cathepsin H": {"molecular_target": "T2, Pro-cathepsin H (Homo sapiens, UniProt P09668)", "T2 sequence (P09668 whole entry)": "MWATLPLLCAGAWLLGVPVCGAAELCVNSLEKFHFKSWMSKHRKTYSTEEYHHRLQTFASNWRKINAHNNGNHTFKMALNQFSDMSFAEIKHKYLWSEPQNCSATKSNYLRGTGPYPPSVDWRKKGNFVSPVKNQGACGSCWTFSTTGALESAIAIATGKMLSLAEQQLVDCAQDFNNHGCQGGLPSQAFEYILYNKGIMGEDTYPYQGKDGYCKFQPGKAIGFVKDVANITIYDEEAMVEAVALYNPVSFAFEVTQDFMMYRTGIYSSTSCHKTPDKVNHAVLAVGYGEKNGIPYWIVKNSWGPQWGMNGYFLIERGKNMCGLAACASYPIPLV", "experiment": "Inhibition of human cathepsin H"}, "[10]": {"experiment": "Inhibition of human cathepsin X"}, "Homo sapiens [11]": {"species": "Homo sapiens", "experiment": "Selectivity for human recombinant cathepsin S over human cathepsin C"}, "Procathepsin L": {"molecular_target": "Procathepsin L (Homo sapiens, UniProt P07711)", "sequence (P07711 whole entry)": "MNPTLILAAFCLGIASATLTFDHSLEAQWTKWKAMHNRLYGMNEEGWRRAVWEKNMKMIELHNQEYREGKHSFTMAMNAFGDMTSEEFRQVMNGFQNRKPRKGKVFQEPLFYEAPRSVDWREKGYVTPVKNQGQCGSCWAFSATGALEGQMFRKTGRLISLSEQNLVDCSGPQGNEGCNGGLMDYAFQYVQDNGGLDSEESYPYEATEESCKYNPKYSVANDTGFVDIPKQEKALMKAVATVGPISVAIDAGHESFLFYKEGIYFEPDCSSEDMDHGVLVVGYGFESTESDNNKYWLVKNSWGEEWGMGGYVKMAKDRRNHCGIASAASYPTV", "experiment": "Inhibition of human recombinant cathepsin L by fluorescence assay", "outline": "(§5)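 Recombinant human enzymes in a fluorescence assay; substrate Z-Phe-Arg-MCA for cathepsins K and L, Z-Leu-Leu-Arg-MCA for cathepsin S. Means of two experiments, each run in duplicate; individual points within a 2-fold range of each other.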"}, "[12]": {"experiment": "Bioavailability in Sprague-Dawley rat at 1 mg/kg, iv and 3 mg/kg, po by LC/MS analysis", "assay_type": "ADME, organism-based", "conditions": "in vivo", "outline": "as §3"}, "Rattus norvegicus [13]": {"test_system": "Rattus norvegicus", "experiment": "Reversal of neuropathic mechanical hyperalgesia in Wistar rat sciatic nerve ligation model assessed as paw withdrawal threshold at 30 mg/kg, po administered twice daily for 5 days after 3 hrs", "assay_type": "functional", "outline": "as §4"}, "Cathepsin S [14]": {"molecular_target": "Cathepsin S (Homo sapiens, UniProt P25774)", "sequence (P25774 whole entry)": "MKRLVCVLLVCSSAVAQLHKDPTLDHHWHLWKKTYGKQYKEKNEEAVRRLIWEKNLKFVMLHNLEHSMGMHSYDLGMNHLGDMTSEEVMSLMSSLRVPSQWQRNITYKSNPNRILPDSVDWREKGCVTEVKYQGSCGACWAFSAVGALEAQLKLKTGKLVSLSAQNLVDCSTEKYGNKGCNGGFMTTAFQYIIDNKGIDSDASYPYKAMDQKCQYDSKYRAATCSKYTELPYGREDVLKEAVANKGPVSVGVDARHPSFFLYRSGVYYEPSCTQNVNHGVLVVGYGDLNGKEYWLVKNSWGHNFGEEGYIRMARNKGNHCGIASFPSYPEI", "experiment": "Inhibition of human recombinant cathepsin S by fluorescence assay", "outline": "as §5"}, "Cathepsin B": {"molecular_target": "Cathepsin B (Homo sapiens, UniProt P07858)", "experiment": "Inhibition of human cathepsin B"}, "Cathepsin K [15]": {"molecular_target": "T3, Cathepsin K (Homo sapiens, UniProt P43235)", "T3 sequence (P43235 whole entry)": "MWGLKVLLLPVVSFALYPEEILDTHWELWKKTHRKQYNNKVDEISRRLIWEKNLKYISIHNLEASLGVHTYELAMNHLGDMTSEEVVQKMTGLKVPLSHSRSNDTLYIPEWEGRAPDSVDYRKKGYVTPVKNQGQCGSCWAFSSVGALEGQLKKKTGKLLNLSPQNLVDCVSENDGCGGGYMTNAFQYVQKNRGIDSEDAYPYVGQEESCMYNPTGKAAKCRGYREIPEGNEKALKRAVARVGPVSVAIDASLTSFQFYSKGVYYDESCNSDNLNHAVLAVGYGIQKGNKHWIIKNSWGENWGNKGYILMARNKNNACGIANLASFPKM", "experiment": "Inhibition of human recombinant cathepsin K by fluorescence assay", "outline": "as §5"}, "[16]": {"experiment": "Inhibition of rat cathepsin S glycine 137 mutant by fluorescence assay", "outline": "as §1"}, "[17]": {"experiment": "Cmax in Sprague-Dawley rat at 3 mg/kg, po by LC/MS analysis", "assay_type": "ADME, organism-based", "set-up": "dose 3 mg/kg, route oral", "conditions": "in vivo", "outline": "as §3"}, "Cytochrome P450 2C19": {"molecular_target": "Cytochrome P450 2C19 (Homo sapiens, UniProt P33261)", "sequence (P33261 whole entry)": "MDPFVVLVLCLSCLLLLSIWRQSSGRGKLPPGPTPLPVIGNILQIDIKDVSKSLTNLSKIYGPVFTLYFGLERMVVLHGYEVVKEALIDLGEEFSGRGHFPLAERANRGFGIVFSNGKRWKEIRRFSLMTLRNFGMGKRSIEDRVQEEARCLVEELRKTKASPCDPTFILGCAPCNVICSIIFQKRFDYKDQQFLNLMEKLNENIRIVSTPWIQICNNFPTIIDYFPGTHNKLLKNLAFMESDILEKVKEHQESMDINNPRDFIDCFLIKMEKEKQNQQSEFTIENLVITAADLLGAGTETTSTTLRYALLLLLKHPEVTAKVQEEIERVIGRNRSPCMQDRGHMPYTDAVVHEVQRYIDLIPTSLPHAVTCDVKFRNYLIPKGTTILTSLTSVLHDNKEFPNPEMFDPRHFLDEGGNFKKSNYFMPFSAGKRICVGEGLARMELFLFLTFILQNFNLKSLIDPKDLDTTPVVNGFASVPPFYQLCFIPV", "experiment": "Inhibition of CYP2C19 at 10 uM", "assay_type": "ADME", "outline": "(§6)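 Tested against a panel of cytochrome P450 enzymes at a maximum concentration of 10 µM.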"}, "Homo sapiens [18]": {"species": "Homo sapiens", "experiment": "Selectivity for human recombinant cathepsin S over human cathepsin H"}, "Cytochrome P450 3A4": {"molecular_target": "Cytochrome P450 3A4 (Homo sapiens, UniProt P08684)", "sequence (P08684 whole entry)": "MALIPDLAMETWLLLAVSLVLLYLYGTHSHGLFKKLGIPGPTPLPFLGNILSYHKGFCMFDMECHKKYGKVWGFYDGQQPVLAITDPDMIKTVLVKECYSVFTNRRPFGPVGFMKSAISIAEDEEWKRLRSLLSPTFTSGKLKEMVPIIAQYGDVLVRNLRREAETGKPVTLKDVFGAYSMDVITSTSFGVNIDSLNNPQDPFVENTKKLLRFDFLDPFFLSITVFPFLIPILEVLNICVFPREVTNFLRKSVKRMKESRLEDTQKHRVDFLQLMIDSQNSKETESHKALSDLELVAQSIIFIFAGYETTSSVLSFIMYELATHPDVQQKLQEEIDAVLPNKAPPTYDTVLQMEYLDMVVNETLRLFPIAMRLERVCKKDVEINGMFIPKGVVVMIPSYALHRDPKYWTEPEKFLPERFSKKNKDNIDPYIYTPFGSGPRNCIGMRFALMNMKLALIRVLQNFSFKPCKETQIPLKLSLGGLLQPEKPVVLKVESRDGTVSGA", "experiment": "Inhibition of CYP3A4 at 10 uM", "assay_type": "ADME", "outline": "as §6"}, "Cathepsin S [19]": {"molecular_target": "Cathepsin S (Mus musculus, UniProt O70370)", "experiment": "Inhibition of mouse cathepsin S by fluorescence assay", "outline": "as §1"}, "Rattus norvegicus [20]": {"species": "Rattus norvegicus", "experiment": "Reversal of neuropathic mechanical hyperalgesia in Wistar rat sciatic nerve ligation model with cathepsin S cysteine 137 mutation", "assay_type": "functional, organism-based"}, "[21]": {"molecular_target": "Cathepsin S (Mus musculus) (UniProt O70370)", "experiment": "Inhibition of cathepsin S-mediated proteolytic cleavage of MHC2 associated invariant chain in mouse splenocytes assessed as induction of accumulation of lip10 at 1 µM"}}, "note": "Active and inactive are the calls of the source.", "data": [{"smiles": "CC(=O)N1CCN(c2ccc(OCc3cc4cnc(C#N)nc4n3CCC3CCC(F)(F)CC3)cc2)CC1", "values": [{"measurement": "IC50", "setting": "[1]", "result": "> 10000", "unit": "nM"}, {"measurement": "Activity", "setting": "Rattus norvegicus [2]", "result": "> 100"}, {"measurement": "clearance", "setting": "[3]", "result": 51.7, "unit": "mL/min/kg"}, {"measurement": "Activity", "setting": "Homo sapiens [4]", "result": "> 100"}, {"measurement": "IC50", "setting": "Cathepsin K [5]", "result": "> 10000", "unit": "nM"}, {"measurement": "Activity", "setting": "Rattus norvegicus [6]", "result": "Dose-dependent effect"}, {"measurement": "Activity", "setting": "[7]", "result": "Dose-dependent effect"}, {"measurement": "Ki", "setting": "Dipeptidyl peptidase 1", "result": "> 10000", "unit": "nM"}, {"measurement": "Activity", "setting": "Rattus norvegicus [8]", "result": "> 100"}, {"measurement": "Activity", "setting": "Homo sapiens [9]", "result": "> 100"}, {"measurement": "Ki", "setting": "Pro-cathepsin H", "result": "> 10000", "unit": "nM"}, {"measurement": "Ki", "setting": "[10]", "result": 650, "unit": "nM"}, {"measurement": "Activity", "setting": "Homo sapiens [11]", "result": "> 100"}, {"measurement": "IC50", "setting": "Procathepsin L", "result": 6200, "unit": "nM"}, {"measurement": "bioavailability", "setting": "[12]", "result": 21, "unit": "%"}, {"measurement": "Activity", "setting": "Rattus norvegicus [13]", "result": 40, "unit": "%"}, {"measurement": "IC50", "setting": "Cathepsin S [14]", "result": 10, "unit": "nM"}, {"measurement": "Ki", "setting": "Cathepsin S [14]", "result": 4, "unit": "nM"}, {"measurement": "IC50", "setting": "Cathepsin B", "result": "> 30000", "unit": "nM"}, {"measurement": "IC50", "setting": "Cathepsin K [15]", "result": 5400, "unit": "nM"}, {"measurement": "IC50", "setting": "[16]", "result": 28, "unit": "nM"}, {"measurement": "Cmax", "setting": "[17]", "result": 37, "unit": "nM"}, {"measurement": "Activity", "setting": "Cytochrome P450 2C19", "result": "Not Active"}, {"measurement": "Activity", "setting": "Homo sapiens [18]", "result": "> 100"}, {"measurement": "Activity", "setting": "Cytochrome P450 3A4", "result": "Not Active"}, {"measurement": "IC50", "setting": "Cathepsin S [19]", "result": 20, "unit": "nM"}, {"measurement": "Activity", "setting": "Rattus norvegicus [20]", "result": "inactive"}, {"measurement": "Activity", "setting": "[21]", "result": "Active"}]}]}
